Hits are enriched below; roughly 2.7% of the tested compounds scored in any of these assays.
RAM inhibit – blocks the yeast RAM network; S. cerevisiae dse1pr::URA3 reporter, 5-FOA growth OD615, 2 d; analog-sensitive cbk1-as2 kinase mutant strain; inhibition, % at 50 µM; 190,000 tested, 1.8% active; AID 868;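 active = inhibition above a set limit, 3 SD over mean compound inhibition, cut at about 8.4% in these data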;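 note: inhibition rescues growth on 5-FOA so higher OD means more RAM inhibition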
Yeast lifespan up – yeast lifespan extension; S. cerevisiae growth with nicotinamide, OD615; deaD strain in restrictive glucose medium; inhibition of the nicotinamide effect, % at 10 µM; 130,000 tested, 0.68% active; AID 775;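 active = inhibition above a set limit, placed 3 SD over the median of all compounds, cut at about 26% in these data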
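Material: Modified budding yeast, DeaD strain | Medium: Restrictive glucose medium | Probe or stimulus: 1.5 mM nicotinamide | Dosing: Single dose 10 µM compound, 0.25% DMSO | Times: 48 h at 30 °C | Technique: OD615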
SDO1 yeast rescue – compounds rescuing growth of sdo1-depleted yeast, bone marrow failure model; S. cerevisiae sdo1-depleted JHY4D growth rescue, OD600 30 h; stronger effect = higher value; pdr5 snq2 efflux-pump mutant strain; z-score at 10 µM; 140,000 tested, 0.21% active; AID 817;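 active = z-score above 3 at both the 24 hr and the 30 hr optical density reads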
BB579 growth dn – yeast BB579 growth reduction in restrictive medium; 140,000 tested, 0.51% active; AID 804; S. cerevisiae BB579 growth, OD615, 48 h; inhibition, % at 10 µM;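 active = inhibition above a set limit, 3 SD over the mean compound inhibition, cut at about 44% in these data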
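Test system: DeaD yeast strain BB579 / Buffer or medium: restrictive glucose-based CSMM-D medium / Doses: single 10 µM dose / Schedule: 4 h cell preincubation, 48 h compound exposure, 30 °C humidified / Technique: culture absorbance at 615 nm / Controls: amphotericin B positive control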
SDO1 rescue DR – confirmation of growth rescue in SDO1-depleted yeast, bone marrow failure; shares compounds with SDO1 yeast rescue; S. cerevisiae JHY4D (SDO1-depleted) growth rescue, OD600, 30 h; stronger effect = higher value; efflux-deficient strain, SNQ2 and PDR5 mutated; OD recovery (test concentration not listed); 440 tested, 44% active;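 active = yeast growth recovered at 30 hours, either rising with dose fitted slope above 0.001 or with average optical density gain above 0.07, some results past the limit were not filed as active; inactive = growth falling with dose or no effect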
A number is an active result; – = inactive; · = not tested or not shown.

SMILES | RAM inhibit | Yeast lifespan up | SDO1 yeast rescue | BB579 growth dn | SDO1 rescue DR
COc1ccc(NCc2nnc(SCC(=O)Nc3ccc(OC)cc3OC)o2)cc1 | – | · | · | · | ·
COc1ccc(C(=O)O/N=C(\N)Cc2ccc(Cl)cc2)cc1OC | – | – | – | – | ·
CCc1ccc(S(=O)(=O)N(C(=O)c2ccncc2)c2ccc(OC(=O)c3ccncc3)cc2)cc1 | – | – | – | – | ·
O=C(O)c1[nH]c2ccc(Cl)cc2c1CC(=O)N1CCN(c2ccccc2)CC1 | 11.4 | – | – | – | ·
COc1cccc(CC2CC(=O)N(CCc3ccc4c(c3)OCO4)C2=O)c1 (stereo not drawn) | – | – | 5.27 | – | 0.0879
OC(CNCc1ccccc1)Cn1ccc2ccccc21 (stereo not drawn) | – | – | – | – | ·
C=CCn1c(SCC(=O)O)nc2sc(CC)cc2c1=O | – | · | · | · | ·
CCCSc1nc(C)cc(C)c1S(C)(=O)=O | – | · | · | · | ·
O=c1c2cc(N3CCOCC3)ccc2[nH]c(=S)n1Cc1ccccc1Cl | 8.5 | · | · | · | ·
COc1ccc2cc3cc(C(=O)Nc4ccc5c(c4)OCCO5)oc3nc2c1 | – | – | – | – | –
O=C(O/N=C1/CCSc2ccccc21)c1ccc(F)cc1 | – | – | – | – | ·
COc1ccc(C(O)c2nc3ccccc3s2)cc1 (stereo not drawn) | – | – | 10.2 | – | –
C=CCOC(=O)C1=C(C)NC(=O)NC1c1ccc(Cl)cc1 (stereo not drawn) | – | – | – | – | ·
COc1ccc(-n2nc(C(=O)NCC(=O)NCc3ccco3)c3ccccc3c2=O)cc1 | – | – | – | – | ·
Cc1ccc(Cn2c(Sc3nccc(C)n3)nc3c2c(=O)[nH]c(=O)n3C)cc1 | – | – | – | – | 0.0943
COC(=O)CSc1nc(-c2ccccc2)nc2ccc(F)cc12 | – | – | – | – | ·
O=C(CSC1=NCCS1)c1ccc(Cl)cc1 | – | · | · | · | ·
O=[N+]([O-])c1cc(S(=O)(=O)N2CCCC2)ccc1N/N=C/c1ccncc1 | – | – | – | – | –
O=[N+]([O-])c1cc(S(=O)(=O)N2CCCC2)ccc1N/N=C/c1cccs1 | – | – | – | – | –
COCCCN(C(=O)c1cc2c(s1)CCC2)c1c(N)n(Cc2ccccc2)c(=O)[nH]c1=O | – | · | · | · | ·
CC(C)c1nnc(N2C(=O)c3oc4ccccc4c(=O)c3C2c2ccco2)s1 (stereo not drawn) | – | · | – | – | 0.0768
COc1cc2c(cc1NC(=O)COC(=O)C(CCSC)NC(=O)c1ccccc1Cl)oc1ccccc12 (stereo not drawn) | – | – | – | – | ·
O=C(C1CCC1)N(CCc1ccccc1)Cc1nc2ccccc2c(=O)[nH]1 | – | – | – | – | ·
COc1ccc(C2=NN(c3nc(-c4ccccc4)c(CC(=O)O)s3)C(c3ccco3)C2)cc1 (stereo not drawn) | – | 31 | – | – | ·
CCC(C)[C@H](NC(=O)NCCCN1CCOCC1)C(=O)OC (stereo partly drawn) | – | – | 5.59 | – | –
SMILES | RAM inhibit | Yeast lifespan up | SDO1 yeast rescue | BB579 growth dn | SDO1 rescue DR
COC(=O)c1c(C(=O)OC)c2cc(C)ccn2c1Cl | – | – | 10.6 | – | 0.0837
CCOc1cc(C#N)c(NC(=O)c2cccnc2)cc1OCC | – | – | – | – | –
COc1cccc(-n2nnnc2S(C)(=O)=O)c1 | – | – | – | 74 | ·
S=c1sc2c(N3CCN(Cc4ccccc4)CC3)ncnc2n1-c1ccccc1 | – | – | – | – | ·
Cc1ccc(C(=O)NCC(=O)OCC(=O)c2ccc3c(c2)OCCO3)cc1C | – | – | 3.06 | – | –
CCCCC(=NCCc1c(C)[nH]c2ccccc12)C1=C(O)CC(c2ccccc2)CC1=O (stereo not drawn) | – | · | · | · | ·
O=C(Nc1ccc(S(=O)(=O)NCc2cccnc2)cc1)c1ccco1 | – | – | – | – | –
Cc1ccc(-n2c(N)c(S(=O)(=O)c3ccccc3)c3nc4ccccc4nc32)cc1 | – | · | · | · | ·
O=C1/C(=C/c2cccs2)Sc2ccccc21 | – | – | – | – | ·
COc1ccc(-c2cc(C)nc3c(-c4ccccc4)cnn23)cc1 | 9.0 | · | · | · | ·
CCOC(=O)C1(CCOc2ccccc2)CCN(Cc2cccc(-n3cccn3)c2)CC1 | – | · | · | · | ·
Cc1cc(-c2ccccc2)n2ncc(-c3ccccc3)c2n1 | – | – | – | – | ·
COC(=O)/C(=C/c1ccccc1)NC(=O)c1ccco1 | – | – | – | – | ·
NS(=O)(=O)c1ccc(N2N=C(c3ccccc3)CC2c2ccc(F)cc2)cc1 (stereo not drawn) | – | – | – | – | ·
CC(/C=C1\SC(=S)N(NC(=O)c2ccc(O)cc2)C1=O)=C\c1ccccc1 | – | – | – | – | ·
CCOc1cc(C(=O)NCc2ccc(-c3nc4ccccc4o3)cc2)cc(OCC)c1OCC | – | – | – | – | –
COc1cc(CC(=O)OCC(=O)Nc2cc(S(=O)(=O)N3CCCC3)ccc2Cl)cc(OC)c1OC | – | – | – | – | ·
COC(=O)c1c(NC(=O)Cc2cccs2)sc(C(=O)N2CCCCC2)c1C | 10 | 29 | – | – | ·
S=C(NCCN1CCOCC1)N/N=C/c1ccccc1 | – | – | – | – | ·
CCOc1ccc(C2c3c(oc4ccccc4c3=O)C(=O)N2CCCN2CCOCC2)cc1OCC (stereo not drawn) | – | – | – | – | –
Cc1c(C#N)c2ncn(CCCN(C)C)c(=O)c2n1-c1ccccc1 | – | – | 3.58 | – | 0.102
O=C1NC2(CCCCC2)NN1c1ccccc1 | – | – | – | – | ·
CCc1ccc(N(CC)C(=O)c2ccc3c(Cl)c4c(nc3c2)CCC4)cc1 | – | – | – | – | ·
Oc1ccccc1NCC(O)Cn1ccc2ccccc21 (stereo not drawn) | – | – | – | 49.7 | ·
Cc1ccc(-n2nnnc2SCC(=O)Nc2nc(-c3ccc(F)cc3)cs2)cc1C | – | – | – | – | –
SMILES | RAM inhibit | Yeast lifespan up | SDO1 yeast rescue | BB579 growth dn | SDO1 rescue DR
S=c1[nH]ncn1NCc1ccc(Cl)cc1Cl | – | · | · | · | ·
CCc1ccc(N(CC(=O)NC)S(C)(=O)=O)cc1 | – | – | – | – | ·
CCOc1ccc(NC(=O)c2cn(-c3ccc(OCC)cc3)c(=O)c3cc(OC)c(OC)cc23)cc1 | – | – | – | – | ·
CCOCC(=O)Nc1ccc(OCc2ccccc2)cc1 | – | · | · | · | ·
O=C1CCCN1c1ccc(Br)cc1 | – | – | – | – | ·
Cc1c(Cl)cccc1NC(=O)c1ccc(-n2ccnc2)nc1 | – | – | 3.5 | – | –
Cc1cccc(OCCNC(=O)c2cccc(Oc3ccc(C(F)(F)F)cc3[N+](=O)[O-])c2)c1 | 9.0 | – | – | – | ·
CN(C)S(=O)(=O)c1cc(C(=O)NCCCn2ccc3ccccc32)ccc1Cl | 9.3 | – | – | – | ·
O=C(CSC1=NCCS1)N1CCN(c2ccc(Cl)cc2)CC1 | – | – | – | 51 | ·
Cc1c(-n2c(SCC(=O)N(C)C3CCS(=O)(=O)C3)nc3ccccc3c2=O)c(=O)n(-c2ccccc2)n1C (stereo not drawn) | – | · | · | · | ·

From PubChem BioAssay
